Reference: article PMC3669693 (Journal of neuroimmune pharmacology : the official journal …, 2012)
“And” between values parts separate entries of the source, which are not always exact repeats. Identical values can stand only once. Like-named read-outs stand apart in the source and are kept apart here.

Legend:
GPR55 [1] = target: T1, GPR55 (Homo sapiens, UniProt Q9Y2T6); assay: β-arrestin assessment of GPR55 activation; format: cell-based; details: for maximal inhibition of LPI response / effect of low concentrations on LPI-mediated βarr2-GFP recruitment: agonist 3 μM LPI; for maximal inhibition of LPI response / maximal inhibition of SR141716A response: normalized to agonist response; for recruitment of βarr2-GFP by compound alone: no agonist, AEA 0.1–30 μM
Outline: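 U2OS cells stably co-expressing HA-GPR55E and βarr2-GFP were seeded on glass coverslips, kept overnight at 37°C/5% CO2 and assayed in HBSS. Test compound (0.01–30 μM) was pre-incubated 15 min, then co-incubated 40 min RT with 3 μM LPI or 30 μM SR141716A. Fixation: 4% paraformaldehyde, 25 min. Imaging: 488 nm, 40X oil. Fluorescent pit counts were normalized to agonist response (100%), with sigmoidal fits for IC50. Three experiments in duplicate.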

GPR55 [2] = target: T1, GPR55; assay: GPR55 internalization assay, immunocytochemistry; format: cell-based; details: for effect on GPR55 internalization induced by ML184, ML185, ML186: 10 μM pre-incubation, agonist 5 μM of each ML compound; for effect on LPI-induced GPR55 internalization / effect on SR141716A-induced GPR55 internalization / GPR55 receptor localization, compound alone: 10 μM; for effect on LPI-induced GPR55 internalization / effect on SR141716A-induced GPR55 internalization: 15 min pre-incubation; for effect on LPI-induced GPR55 internalization: agonist 3 μM LPI; for effect on SR141716A-induced GPR55 internalization: agonist 30 μM SR141716A; for GPR55 receptor localization, compound alone: no agonist; for GPR55 receptor internalization, compound alone: 40 min, RT
[3] = tested on: HA-GPR55E/βarr2-GFP U2OS cells; assay: LDH cytotoxicity assay; format: cell-based; details: for toxicity to the cells (released LDH): at concentrations employed in this study (10 and 30 μM)
GPR55 [4] = target: T1, GPR55; details: cited from earlier work
GPR55 [5] = target: T1, GPR55; details: read-out: EC50, agonist at GPR55 (βarr2-GFP distribution); previous study; ref Kapur et al. 2009; cited from earlier work
CB1 = details: read-out: agonist potency at CB1; ref Ryberg et al., 2007; cited from earlier work
CB2 = details: read-out: agonist potency at CB2; ref Ryberg et al., 2007; cited from earlier work
GPR55 [6] = target: T1, GPR55; details: read-out: agonist potency at GPR55; ref Ryberg et al., 2007; cited from earlier work
CB1 receptor = details: ref Porter et al., 2002; cited from earlier work
CB2 receptor = details: ref Porter et al., 2002; cited from earlier work
[7] = 10 μM + 3 μM LPI, % of total LDH activity
[8] = 10 μM + 30 μM SR141716A, % of total LDH activity
[9] = 10 μM alone, % of total LDH activity (1% Triton X-100)
[10] = 30 μM + 3 μM LPI, % of total LDH activity
[11] = 30 μM + 30 μM SR141716A, % of total LDH activity
[12] = 30 μM alone, % of total LDH activity (1% Triton X-100)

T1 sequence (Q9Y2T6 1-292 limits assumed): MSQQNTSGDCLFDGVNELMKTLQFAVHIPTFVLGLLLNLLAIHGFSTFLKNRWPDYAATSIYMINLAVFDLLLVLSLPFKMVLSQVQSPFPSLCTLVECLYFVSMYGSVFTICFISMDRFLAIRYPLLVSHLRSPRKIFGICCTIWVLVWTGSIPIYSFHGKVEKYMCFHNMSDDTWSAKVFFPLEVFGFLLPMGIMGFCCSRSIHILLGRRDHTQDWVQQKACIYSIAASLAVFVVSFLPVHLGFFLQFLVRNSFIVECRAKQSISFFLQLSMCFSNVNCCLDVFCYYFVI

CCCCC/C=C\C/C=C\C/C=C\C/C=C\CCCC(=O)NCCO [AEA, N-arachidonyl ethanolamine]
IC50 (GPR55 [1]): 5.91 µM and 12 µM
maximal inhibition of LPI response (GPR55 [1]): 20%
maximal inhibition of SR141716A response (GPR55 [1]; agonist 30 μM SR141716A): 65%
recruitment of βarr2-GFP by compound alone (GPR55 [1]): did not result in recruitment of βarr2-GFP
effect of low concentrations on LPI-mediated βarr2-GFP recruitment (GPR55 [1]; low concentrations): enhanced the recruitment
effect on GPR55 internalization induced by ML184, ML185, ML186 (GPR55 [2]): largely attenuated
effect on LPI-induced GPR55 internalization (GPR55 [2]): markedly decreased receptor internalization
effect on SR141716A-induced GPR55 internalization (GPR55 [2]): markedly decreased receptor internalization
GPR55 receptor localization, compound alone (GPR55 [2]): membrane bound receptors
Cell death, % [3, 7]: 6.12%
Cell death, % [3, 8]: 6.79%
Cell death, % [3, 9]: 5.90%
Cell death, % [3, 10]: 5.86%
Cell death, % [3, 11]: 8.02%
Cell death, % [3, 12]: 5.93%
toxicity to the cells (released LDH) [3]: neither AEA nor virodhamine are toxic
activation of GPR55 (GPR55 [4]; previous findings of the laboratory, ref Kapur et al., 2009): did not activate GPR55

CCCCCCC(C)(C)c1ccc([C@@H]2C[C@H](O)CC[C@H]2CCCO)c(O)c1 [CP55,940]
type of activity at GPR55 (GPR55 [4]; ref Henstridge et al. 2009, Kapur et al. 2009, Pineiro et al. 2011): antagonist/partial agonist

Cc1cccc(N2CCN(C(=O)c3cc(S(=O)(=O)N(C)C)ccc3N3CCCC3)CC2)c1C [ML184, 3-[4-(2,3-dimethylphenyl)piperazine-1-carbonyl]-N,N-dimethyl-4-pyrrolidin-1-ylbenzenesulfonamide]
GPR55 receptor internalization, compound alone (GPR55 [2]; 5 μM): resulted in receptor internalization

COc1ccc(-c2csc(NC(=O)CSc3nnc4c(C)cc5ccccc5n34)n2)cc1 [ML185, N-[4-(4-methoxyphenyl)-1,3-thiazol-2-yl]-2-[(4-methyl-[1,2,4]triazolo[4,3-a]quinolin-1-yl)sulfanyl]acetamide]
GPR55 receptor internalization, compound alone (GPR55 [2]; 5 μM): resulted in receptor internalization

COc1ccc(S(=O)(=O)N2CCOCC2)cc1NC(=O)c1cc2c(s1)CCCC2 [ML186, N-(2-methoxy-5-morpholin-4-ylsulfonylphenyl)-4,5,6,7-tetrahydro-1-benzothiophene-2-carboxamide]
GPR55 receptor internalization, compound alone (GPR55 [2]; 5 μM): resulted in receptor internalization

Cc1c(C(=O)NN2CCCCC2)nn(-c2ccc(Cl)cc2Cl)c1-c1ccc(Cl)cc1 [SR141716A, N-(piperidin-1-yl)-5-(4-chlorophenyl)-1-(2,4-dichlorophenyl)-4-methyl-1H-pyrazole-3-carboxamide]
GPR55 receptor internalization, compound alone (GPR55 [2]; 30 μM): loss of membrane staining and the appearance of cytosolic fluorescent aggregates corresponding to internalized receptors
Cell death, % [3, 12]: 7.12%
EC50 (GPR55 [5]): 3.9 µM

CCCCC/C=C\C/C=C\C/C=C\C/C=C\CCCC(=O)OCCN [virodhamine, O-arachidonoyl ethanolamine]
maximal inhibition of LPI response (GPR55 [1]): 46%
maximal inhibition of SR141716A response (GPR55 [1]; agonist 30 μM SR141716A): 68%
recruitment of βarr2-GFP by compound alone (GPR55 [1]): weak recruitment of βarr2-GFP
effect of low concentrations on LPI-mediated βarr2-GFP recruitment (GPR55 [1]; low concentrations): enhanced the recruitment
effect of low concentrations on SR141716A-mediated βarr2-GFP recruitment (GPR55 [1]; low concentrations, agonist 30 μM SR141716A): enhanced the recruitment
effect on GPR55 internalization induced by ML184, ML185, ML186 (GPR55 [2]): largely attenuated
effect on LPI-induced GPR55 internalization (GPR55 [2]): strikingly decreased receptor internalization
effect on SR141716A-induced GPR55 internalization (GPR55 [2]): strikingly decreased receptor internalization
GPR55 receptor localization, compound alone (GPR55 [2]): receptors were localized to the membrane
EC50 (CB1): 2.9 µM
EC50 (CB2): 0.381 µM
Cell death, % [3, 7]: 6.94%
Cell death, % [3, 8]: 6.44%
Cell death, % [3, 9]: 7.27%
Cell death, % [3, 10]: 8.73%
Cell death, % [3, 11]: 6.93%
Cell death, % [3, 12]: 8.08%
toxicity to the cells (released LDH) [3]: neither AEA nor virodhamine are toxic
EC50 (GPR55 [6]): 0.012 µM
type of activity at the CB1 receptor (CB1 receptor): partial agonist/antagonist
type of activity at the CB2 receptor (CB2 receptor): full agonist

lysophosphatidylinositol [LPI]
GPR55 receptor internalization, compound alone (GPR55 [2]; 3 μM): loss of membrane staining and the appearance of cytosolic fluorescent aggregates corresponding to internalized receptors
Cell death, % ([3]; 3 μM alone, % of total LDH activity (1% Triton X-100)): 7.08%
EC50 (GPR55 [5]): 1.2 µM
